Values after ≈ are worked out from the molar mass of the structure shown. “Also recorded” adds a separate entry of the source.
Key:
[1] = system: P. aeruginosa PA14; assay: Antibiotic susceptibility; type: cell-based, Pseudomonas aeruginosa
Method in brief: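 PA14 from LB agar (37 °C overnight) dispersed in MHB II to OD600 0.08–0.13, diluted 1:100 (final 5 × 10⁵ cfu/mL). Serial dilutions in PBS/20% DMSO (1 mM–1.9 μM before dilution) diluted ~1:20 into matrix at −3 h (sealed, 37 °C) or −10 min (room temperature).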

[2] = type: in vitro ADME; conditions: human blood plasma + PA14 culture supernatant, 37 °C, up to 3 h
Method in brief: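 PA14 grown overnight in LB at 37 °C, 180 rpm. Culture centrifuged and supernatant 0.22 μm-filtered, then mixed 1:9 with pooled LiHep human plasma. Test compound (1 mM stock, PBS pH 7.4/20% DMSO) diluted 1:20 into matrix on ice and incubated at 37 °C, 500 rpm. Samples taken at 0, 30, 60, 120 and 180 min, quenched with ice-cold MeCN containing diphenhydramine internal standard, centrifuged, then analysed by HPLC-MS.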

[3] = type: in vitro ADME; conditions: human blood plasma spiked with fresh growth medium, within 3 h
[4] = Cleavage/stability in P. aeruginosa PA14 culture filtrate without plasma; type: in vitro ADME, Pseudomonas aeruginosa; conditions: up to 24 h
[5] = Microsomal stability assay, mouse; type: in vitro ADME; conditions: mouse liver microsomes
Method in brief: (§1)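 Mouse or human liver microsomes thawed slowly on ice, then combined with test compound (from a 100 μM solution; final level not given) and 100 mM phosphate buffer. Pre-incubated 5 min at 37 °C in a water bath. Intrinsic clearance reported as μL/min/mg protein.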

[6] = Microsomal stability assay, human; type: in vitro ADME; conditions: human liver microsomes
Method in brief: as §1

[7] = system: A549 cells; assay: Cell accumulation assay; type: cell-based, human; conditions: for compound 2 found in cells after lysis (intracellular cleavage of prodrug): A549 cells treated with prodrug
[8] = system: A549 cells; conditions: cytotoxicity versus antimicrobial activity
[9] = Matrix 3: 10% P. aeruginosa culture supernatant in PBS, pre-incubation < 10 min

O=C(O)c1cn(C2CC2)c2cc(N3CCNCC3)c(F)cc2c1=O [Compound 1, Ciprofloxacin, reference compound]
MIC ([1]; Pseudomonas aeruginosa, PA14, Matrix 1: PBS, pre-incubation 3 h): 0.125 to 0.25 µM (≈ 0.0414 to 0.0828 µg/mL)

CC(C)C[C@H](NC(=O)CNC(=O)[C@H](C)NC(=O)c1ccc(S[C@@H]2O[C@H](CO)[C@H](O)[C@H](O)[C@H]2O)cc1)C(=O)N[C@@H](C)C(=O)N1CCN(c2cc3c(cc2F)c(=O)c(C(=O)O)cn3C2CC2)CC1 [Compound 24, LecA-targeted ciprofloxacin-prodrug]
release of native antibiotic cargo [2]: not fully metabolized to release their native antibiotic cargo; also recorded: not completely processed to release free ciprofloxacin
release of antibiotic cargo (stability control) [3]: no significant release of the antibiotic cargo was observed

CC(C)C[C@H](NC(=O)CNC(=O)[C@H](C)NC(=O)c1ccc(S(=O)(=O)NC[C@H]2O[C@@H](C)[C@@H](O)[C@@H](O)[C@@H]2O)cc1)C(=O)N[C@@H](C)C(=O)N1CCN(c2cc3c(cc2F)c(=O)c(C(=O)O)cn3C2CC2)CC1 [Compound 25, LecB-Targeted Ciprofloxacin-Prodrug]
release of native antibiotic cargo [2]: not fully metabolized to release their native antibiotic cargo; also recorded: not completely processed to release free ciprofloxacin
release of antibiotic cargo (stability control) [3]: no significant release of the antibiotic cargo was observed

CC(C)C[C@H](N)C(=O)N[C@@H](C)C(=O)N[C@H]1CCN(c2cc3c(cc2F)c(=O)c(C(=O)O)cn3C2CC2)C1 [Compound 35, 7-((S)-3-((S)-2-((S)-2-Amino-4-methylpentanamido)propanamido)pyrrolidin-1-yl)-1-cyclopropyl-6-fluoro-4-oxo-1,4-dihydroquinoline-3-carboxylic Acid]
release of antibiotic cargo from dipeptide conjugate [4]: only slowly released their antibiotic cargo

CC(C)C[C@H](NC(=O)CNC(=O)[C@H](C)NC(=O)c1ccc(S[C@@H]2O[C@H](CO)[C@H](O)[C@H](O)[C@H]2O)cc1)C(=O)N[C@@H](C)C(=O)N[C@H]1CCN(c2cc3c(cc2F)c(=O)c(C(=O)O)cn3C2CC2)C1 [Compound 36, LecA-Targeted Aminopyrrolidine-fluoroquinolone Prodrug]
MIC ([1]; Matrix 3: 10% P. aeruginosa culture supernatant in PBS, pre-incubation 3 h): 0.195 to 3.13 µM
MIC [1, 9]: 0.78 to 3.13 µM
release of native antibiotic cargo [2]: efficiently released
release of antibiotic cargo (stability control) [3]: no significant release of the antibiotic cargo was observed
half-life at 1 h, 100 µM [5]: 1.67 h
microsomal CLint at 1 h, 100 µM [5]: 14 µL/min/mg
half-life at 1 h, 100 µM [6]: 1.55 h
microsomal CLint at 1 h, 1 µM [6]: 15 µL/min/mg
fold decreased ability to permeate into human cells versus 2 ([7]; A549 cells): up to 100 fold
compound 2 found in cells after lysis (intracellular cleavage of prodrug) [7]: not detected
intracellular concentration ([7]; A549 cells, 10 μg/mL, after 15, 30, and 60 min): 55 to 130 ng/mL
selectivity index [8]: greater than 20

CC(C)C[C@H](NC(=O)CNC(=O)[C@H](C)NC(=O)c1ccc(S(=O)(=O)NC[C@H]2O[C@@H](C)[C@@H](O)[C@@H](O)[C@@H]2O)cc1)C(=O)N[C@@H](C)C(=O)N[C@H]1CCN(c2cc3c(cc2F)c(=O)c(C(=O)O)cn3C2CC2)C1 [Compound 37, LecB-Targeted Aminopyrrolidine-FQ-Prodrug]
release of native antibiotic cargo [2]: efficiently released
release of antibiotic cargo (stability control) [3]: no significant release of the antibiotic cargo was observed
half-life at 1 h, 100 µM [5]: 3.6 h
microsomal CLint at 1 h, 1 µM [5]: 6.4 µL/min/mg
half-life at 1 h, 100 µM [6]: 2.97 h
microsomal CLint at 1 h, 100 µM [6]: 7.8 µL/min/mg
fold decreased ability to permeate into human cells versus 2 ([7]; A549 cells): up to 100 fold
compound 2 found in cells after lysis (intracellular cleavage of prodrug) [7]: not detected

CC(C)C[C@H](NC(=O)CNC(=O)[C@H](C)NC(=O)c1ccc(S[C@@H]2O[C@H](CO)[C@H](O)[C@H](O)[C@H]2O)cc1)C(=O)N[C@@H](C)C(=O)NC[C@@H]1CCN(c2cc3c(cc2F)c(=O)c(C(=O)O)cn3C2CC2)C1 [Compound 48, LecA-Targeted Aminomethylpyrrolidine-FQ-Prodrug]
release of native antibiotic cargo [2]: efficiently released
release of antibiotic cargo (stability control) [3]: no significant release of the antibiotic cargo was observed

CC(C)C[C@H](NC(=O)CNC(=O)[C@H](C)NC(=O)c1ccc(S(=O)(=O)NC[C@H]2O[C@@H](C)[C@@H](O)[C@@H](O)[C@@H]2O)cc1)C(=O)N[C@@H](C)C(=O)NC[C@@H]1CCN(c2cc3c(cc2F)c(=O)c(C(=O)O)cn3C2CC2)C1 [Compound 49, LecB-Targeted Aminomethylpyrrolidine-FQ-Prodrug]
MIC [1, 9]: 3.13 to 6.25 µM
release of native antibiotic cargo [2]: efficiently released
release of antibiotic cargo (stability control) [3]: no significant release of the antibiotic cargo was observed

Leu-Ala-Ciprofloxacin Conjugate [Compound 19]
release of antibiotic cargo from dipeptide conjugate [4]: only slowly released their antibiotic cargo

From paper PMC9619409 (Journal of Medicinal Chemistry, 2022)
